In ChEMBL document CHEMBL4622869, “Discovery and structure-activity relationships study of positive allosteric modulators of the M3 muscarinic acetylcholine receptor” (Bioorg Med Chem, 2020):

Key:
[1] = target: T1, Muscarinic acetylcholine receptor M1 (Homo sapiens) (UniProt P11229); assay: (§1) Positive allosteric modulation of recombinant human muscarinic acetylcholine receptor M1 expressed in CHOK1 cells assessed as increase in carbachol-induced intracellular calcium flux at 10 uM preincubated for 5 mins followed by carbachol addition by Fluo4-AM dye based FLIPR assay relative to carbachol; format: functional, cell-based; conditions: CHO-K1
T1 sequence (whole entry): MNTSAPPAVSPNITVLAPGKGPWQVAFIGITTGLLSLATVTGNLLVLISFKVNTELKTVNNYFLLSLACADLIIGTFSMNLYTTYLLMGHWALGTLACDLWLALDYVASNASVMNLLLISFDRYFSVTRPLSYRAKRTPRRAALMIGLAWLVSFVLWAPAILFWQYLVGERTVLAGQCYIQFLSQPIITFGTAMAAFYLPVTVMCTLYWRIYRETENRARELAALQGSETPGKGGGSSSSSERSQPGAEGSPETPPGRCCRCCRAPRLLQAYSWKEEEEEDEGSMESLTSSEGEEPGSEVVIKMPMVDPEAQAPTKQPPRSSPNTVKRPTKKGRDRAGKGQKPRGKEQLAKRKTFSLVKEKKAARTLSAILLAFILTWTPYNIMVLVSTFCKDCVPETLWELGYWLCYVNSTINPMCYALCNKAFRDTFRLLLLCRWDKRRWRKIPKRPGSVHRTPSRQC
Method in brief: (§2)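 CHO-K1 cells stably expressing human or rat M1–M5; M2 and M4 lines also co-express human Gα16. Cells loaded with 3.1 μM Fluo-4 AM in HBSS/20 mM HEPES pH 7.5/BSA/2.5 mM probenecid for ~2 h at room temperature. Test substance at 10 μM final, then carbachol (0.0024 nM–100 μM) ~5 min later; Ca2+ read by FLIPR Tetra. Fold shift = carbachol EC50 without / with test substance, from logistic fits.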

[2] = target: T2, Muscarinic acetylcholine receptor M2 (Rattus norvegicus) (UniProt P10980); assay: as §1, with “rat” for “human”, “M2” for “M1”, “cells coexpressing G-alpha16” for “cells”; format: functional, cell-based; conditions: CHO-K1; method in brief: as §2
T2 sequence (whole entry): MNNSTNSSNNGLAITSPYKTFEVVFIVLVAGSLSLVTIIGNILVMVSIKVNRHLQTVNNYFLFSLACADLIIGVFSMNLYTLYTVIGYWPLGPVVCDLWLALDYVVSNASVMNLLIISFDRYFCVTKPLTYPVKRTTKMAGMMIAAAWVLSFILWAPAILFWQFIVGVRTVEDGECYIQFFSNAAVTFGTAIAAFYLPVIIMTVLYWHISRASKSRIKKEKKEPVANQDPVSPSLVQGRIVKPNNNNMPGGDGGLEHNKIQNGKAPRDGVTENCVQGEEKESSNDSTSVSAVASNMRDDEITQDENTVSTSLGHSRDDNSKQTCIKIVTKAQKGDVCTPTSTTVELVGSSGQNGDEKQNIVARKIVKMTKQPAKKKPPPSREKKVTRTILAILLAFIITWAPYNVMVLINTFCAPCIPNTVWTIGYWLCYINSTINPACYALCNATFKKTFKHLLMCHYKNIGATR

[3] = target: Muscarinic acetylcholine receptor M3 (Rattus norvegicus) (UniProt P08483); assay: Positive allosteric modulation of recombinant rat muscarinic acetylcholine receptor M3 expressed in CHOK1 cells assessed as increase in carbachol-induced intracellular calcium flux at 10 uM preincubated for 5 mins followed by carbachol addition by Fluo4-AM dye based FLIPR assay relative to carbachol; format: functional, cell-based; conditions: CHO-K1; method in brief: as §2
[4] = target: T3, Thrombopoietin receptor (Homo sapiens, UniProt P40238); assay: Agonist activity at recombinant human c-Mpl receptor transfected in BA/F3 cells assessed as increase in cell proliferation by cell counting analysis; format: cell-based; conditions: baf3
T3 sequence (P40238 whole entry): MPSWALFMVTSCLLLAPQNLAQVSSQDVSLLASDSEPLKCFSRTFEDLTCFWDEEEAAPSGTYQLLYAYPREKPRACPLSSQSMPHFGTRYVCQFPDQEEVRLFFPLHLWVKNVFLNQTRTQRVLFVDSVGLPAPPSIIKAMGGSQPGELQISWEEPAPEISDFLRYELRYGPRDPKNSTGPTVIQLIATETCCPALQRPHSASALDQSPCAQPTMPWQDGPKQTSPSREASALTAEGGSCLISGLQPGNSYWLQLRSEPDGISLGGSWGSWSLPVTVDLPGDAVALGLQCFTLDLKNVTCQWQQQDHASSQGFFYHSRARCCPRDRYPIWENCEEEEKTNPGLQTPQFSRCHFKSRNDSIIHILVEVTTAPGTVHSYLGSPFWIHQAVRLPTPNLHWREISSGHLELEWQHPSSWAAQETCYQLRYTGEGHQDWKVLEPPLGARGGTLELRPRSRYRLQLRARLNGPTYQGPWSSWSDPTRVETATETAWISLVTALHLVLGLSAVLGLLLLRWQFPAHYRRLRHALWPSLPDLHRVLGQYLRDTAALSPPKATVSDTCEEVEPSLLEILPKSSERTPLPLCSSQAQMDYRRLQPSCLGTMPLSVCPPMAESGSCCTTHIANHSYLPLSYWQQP
Method in brief: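 Ba/F3 cells stably transfected with human c-Mpl by electroporation with blasticidin selection. 1×10^4 cells/well in RPMI-1640 with 10% FBS, with test substance (100 nM to 10 μM final), overnight at 37°C in 5% CO2. Cell Counting Kit added for about 5 h, then A450 read. Scale: untreated wells 0%, reference c-Mpl agonist at 1 μM 100%. EC30 from logistic regression.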

[5] = AUCinfinity in Crl:CD(SD) rat at 0.3 mg/kg, iv measured up to 24 hrs by LC-MS/MS analysis; format: ADME, organism-based; set-up: dose 0.3 mg/kg, route intravenous, time infinity; conditions: in vivo
Method in brief: (§3)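 Male Crl:CD(SD) rats, 8 weeks old, food deprived (n=4); iv 0.3 mg/kg or po 1 mg/kg in DMF/propylene glycol/water for injection (1/1/8) containing 1 M NaOH (2 equivalents). Plasma sampled to 24 h, assayed by validated LC-MS/MS. Parameters from each animal by noncompartmental analysis, reported as means.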

[6] = AUCinfinity in Crl:CD(SD) rat at 1 mg/kg, po measured up to 24 hrs by LC-MS/MS analysis; format: ADME, organism-based; set-up: dose 1 mg/kg, time infinity, route oral; conditions: in vivo; method in brief: as §3

Muscarinic acetylcholine receptor M3 (Rattus norvegicus), sequence (P08483 whole entry, looked up): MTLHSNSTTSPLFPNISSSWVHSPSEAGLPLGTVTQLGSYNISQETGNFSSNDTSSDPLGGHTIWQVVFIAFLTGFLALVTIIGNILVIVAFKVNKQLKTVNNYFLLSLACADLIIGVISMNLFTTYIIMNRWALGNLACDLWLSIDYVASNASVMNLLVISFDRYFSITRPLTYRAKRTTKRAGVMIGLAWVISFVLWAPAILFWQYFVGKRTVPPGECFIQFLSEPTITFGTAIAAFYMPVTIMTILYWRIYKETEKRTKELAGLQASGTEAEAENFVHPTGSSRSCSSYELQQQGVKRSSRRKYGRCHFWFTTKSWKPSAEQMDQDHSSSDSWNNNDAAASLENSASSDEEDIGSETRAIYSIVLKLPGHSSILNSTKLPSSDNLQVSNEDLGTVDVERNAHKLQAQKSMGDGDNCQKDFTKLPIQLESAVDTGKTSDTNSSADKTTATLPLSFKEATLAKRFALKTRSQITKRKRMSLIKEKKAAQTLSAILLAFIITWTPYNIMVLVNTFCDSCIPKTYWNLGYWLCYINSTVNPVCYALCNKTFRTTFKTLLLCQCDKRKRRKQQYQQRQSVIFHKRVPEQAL

fold change (FC) [1]: 2.3
fold change (FC) [2]: 1.6
fold change (FC) [3]: 158
AUC(0-inf) [5]: 330 ng·h/mL
AUC(0-inf) [6]: 209 ng·h/mL
Compound: CC[C@@H]1CCCN1Cc1sc(NC(=O)c2cnc(N3CCC(C(=O)O)CC3)cn2)nc1-c1ccc(OC)c(C(F)(F)F)c1.Cl.Cl
EC30 [4]: > 10 µM
